# pIC50: −log10 of the molar value.
# Target: Fructose-1,6-bisphosphatase 1 (Homo sapiens, UniProt P09467, N126A)
# Assay: Inhibition of human FBPase N125A mutant expressed in Escherichia coli BL21 (DE3) using FBP as substrate incubated for 5 mins by malachite green dye based spectrophotometry
# Method in brief: (§1)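 Recombinant human FBPase (wild type or point mutants) was expressed in E. coli BL21 (DE3), purified and stored in 50% glycerol at -20 °C. Reactions ran 5 min at 37 °C, and released phosphate was read by malachite green.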
# Fructose-1,6-bisphosphatase 1 (Homo sapiens, UniProt P09467, N126A), sequence (P09467 2-338 N126A limits assumed): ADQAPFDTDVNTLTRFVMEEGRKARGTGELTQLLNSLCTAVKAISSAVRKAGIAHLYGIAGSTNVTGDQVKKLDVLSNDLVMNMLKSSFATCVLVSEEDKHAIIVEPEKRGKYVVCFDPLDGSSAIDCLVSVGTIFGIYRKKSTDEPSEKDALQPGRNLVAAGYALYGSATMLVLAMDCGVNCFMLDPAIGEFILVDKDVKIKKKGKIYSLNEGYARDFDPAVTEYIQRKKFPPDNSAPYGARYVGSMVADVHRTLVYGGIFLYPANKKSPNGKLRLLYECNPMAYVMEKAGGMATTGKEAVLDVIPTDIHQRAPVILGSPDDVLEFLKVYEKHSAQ
row,SMILES,pIC50
1,CCOC(=O)C(C)(C)Oc1ccc(F)c(/C=C/[N+](=O)[O-])c1,< 3.52
2,N#Cc1ccc(/C=C/[N+](=O)[O-])cc1,< 3.70
3,O=[N+]([O-])/C=C/c1cccc(F)c1,< 3.70

# Target: Fructose-1,6-bisphosphatase 1 (Homo sapiens, UniProt P09467, C282S)
# Sequence (P09467 2-338 C282S limits assumed): as the sequence (P09467 2-338 N126A limits assumed) above, with A125N, C281S counted along it
# Assay: Inhibition of human FBPase C281S mutant expressed in Escherichia coli BL21 (DE3) using FBP as substrate incubated for 5 mins by malachite green dye based spectrophotometry
# Method in brief: as §1
row,SMILES,pIC50
1,CCOC(=O)C(C)(C)Oc1ccc(F)c(/C=C/[N+](=O)[O-])c1,5.89
2,N#Cc1ccc(/C=C/[N+](=O)[O-])cc1,6.21
3,O=[N+]([O-])/C=C/c1cccc(F)c1,5.64

# Species: Homo sapiens
# Assay: Selectivity index, ratio of IC50 for human FBPase C116S mutant expressed in Escherichia coli BL21 (DE3) to IC50 for human FBPase expressed in Escherichia coli BL21 (DE3)
# Method in brief: (§2)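 IC50 values for each FBPase point mutant and for wild-type human FBPase came from the same malachite-green assay. The index is mutant IC50 divided by wild-type IC50.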
row,SMILES,Ratio IC50
1,CCOC(=O)C(C)(C)Oc1ccc(F)c(/C=C/[N+](=O)[O-])c1,1.6
2,N#Cc1ccc(/C=C/[N+](=O)[O-])cc1,0.94
3,O=[N+]([O-])/C=C/c1cccc(F)c1,3.4

# Species: Homo sapiens
# Assay: Selectivity index, ratio of IC50 for human FBPase C38S mutant expressed in Escherichia coli BL21 (DE3) to IC50 for human FBPase expressed in Escherichia coli BL21 (DE3)
# Method in brief: as §2
row,SMILES,Ratio IC50
1,CCOC(=O)C(C)(C)Oc1ccc(F)c(/C=C/[N+](=O)[O-])c1,1
2,N#Cc1ccc(/C=C/[N+](=O)[O-])cc1,1.4
3,O=[N+]([O-])/C=C/c1cccc(F)c1,3.8

# Species: Homo sapiens
# Assay: Selectivity index, ratio of IC50 for human FBPase C179S mutant expressed in Escherichia coli BL21 (DE3) to IC50 for human FBPase expressed in Escherichia coli BL21 (DE3)
# Method in brief: as §2
row,SMILES,Ratio IC50
1,CCOC(=O)C(C)(C)Oc1ccc(F)c(/C=C/[N+](=O)[O-])c1,5.9
2,N#Cc1ccc(/C=C/[N+](=O)[O-])cc1,1.2
3,O=[N+]([O-])/C=C/c1cccc(F)c1,2.8

# Target: Fructose-1,6-bisphosphatase 1 (Homo sapiens, UniProt P09467, C129S)
# Sequence (P09467 2-338 C129S limits assumed): as the sequence (P09467 2-338 N126A limits assumed) above, with A125N, C128S counted along it
# Assay: Inhibition of human FBPase C128S mutant expressed in Escherichia coli BL21 (DE3) using FBP as substrate incubated for 5 mins by malachite green dye based spectrophotometry
# Method in brief: as §1
row,SMILES,pIC50
1,CCOC(=O)C(C)(C)Oc1ccc(F)c(/C=C/[N+](=O)[O-])c1,< 3.30
2,N#Cc1ccc(/C=C/[N+](=O)[O-])cc1,< 3.46
3,O=[N+]([O-])/C=C/c1cccc(F)c1,< 3.46

# Target: T1, Fructose-1,6-bisphosphatase 1 (Homo sapiens, UniProt P09467)
# T1 sequence (P09467 whole entry): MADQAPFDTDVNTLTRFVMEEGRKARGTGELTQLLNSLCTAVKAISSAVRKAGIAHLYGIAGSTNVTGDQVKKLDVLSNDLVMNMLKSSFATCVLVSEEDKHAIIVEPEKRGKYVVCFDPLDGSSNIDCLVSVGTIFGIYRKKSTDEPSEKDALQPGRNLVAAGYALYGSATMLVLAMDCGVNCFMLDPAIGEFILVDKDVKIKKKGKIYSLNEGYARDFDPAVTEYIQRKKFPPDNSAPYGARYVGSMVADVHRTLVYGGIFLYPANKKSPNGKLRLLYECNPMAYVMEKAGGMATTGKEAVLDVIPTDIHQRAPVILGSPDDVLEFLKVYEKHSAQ
# Assay: Inhibition of human FBPase expressed in Escherichia coli BL21 (DE3) using FBP as substrate incubated for 5 mins by malachite green dye based spectrophotometry
row,SMILES,pIC50
1,CCOC(=O)C(C)(C)Oc1ccc(F)c(/C=C/[N+](=O)[O-])c1,6.21
2,N#Cc1ccc(/C=C/[N+](=O)[O-])cc1,6.44
3,O=[N+]([O-])/C=C/c1cccc(F)c1,6.49

# Target: Fructose-1,6-bisphosphatase 1 (Homo sapiens, UniProt P09467, C184S)
# Sequence (P09467 2-338 C184S limits assumed): as the sequence (P09467 2-338 N126A limits assumed) above, with A125N, C183S counted along it
# Assay: Inhibition of human FBPase C183S mutant expressed in Escherichia coli BL21 (DE3) using FBP as substrate incubated for 5 mins by malachite green dye based spectrophotometry
# Method in brief: as §1
row,SMILES,pIC50
1,CCOC(=O)C(C)(C)Oc1ccc(F)c(/C=C/[N+](=O)[O-])c1,6.01
2,N#Cc1ccc(/C=C/[N+](=O)[O-])cc1,6.36
3,O=[N+]([O-])/C=C/c1cccc(F)c1,6.04

# Species: Homo sapiens
# Assay: Selectivity index, ratio of IC50 for human FBPase R243A mutant expressed in Escherichia coli BL21 (DE3) to IC50 for human FBPase expressed in Escherichia coli BL21 (DE3)
# Method in brief: as §2
row,SMILES,Ratio IC50
1,CCOC(=O)C(C)(C)Oc1ccc(F)c(/C=C/[N+](=O)[O-])c1,28
2,N#Cc1ccc(/C=C/[N+](=O)[O-])cc1,1.9
3,O=[N+]([O-])/C=C/c1cccc(F)c1,6.9

# Target: Fructose-1,6-bisphosphatase 1 (Homo sapiens, UniProt P09467, C180S)
# Sequence (P09467 2-338 C180S limits assumed): as the sequence (P09467 2-338 N126A limits assumed) above, with A125N, C179S counted along it
# Assay: Inhibition of human FBPase C179S mutant expressed in Escherichia coli BL21 (DE3) using FBP as substrate incubated for 5 mins by malachite green dye based spectrophotometry
# Method in brief: as §1
row,SMILES,pIC50
1,CCOC(=O)C(C)(C)Oc1ccc(F)c(/C=C/[N+](=O)[O-])c1,5.44
2,N#Cc1ccc(/C=C/[N+](=O)[O-])cc1,6.37
3,O=[N+]([O-])/C=C/c1cccc(F)c1,6.05

# Target: Fructose-1,6-bisphosphatase 1 (Homo sapiens, UniProt P09467, C39S)
# Sequence (P09467 2-338 C39S limits assumed): as the sequence (P09467 2-338 N126A limits assumed) above, with C38S, A125N counted along it
# Assay: Inhibition of human FBPase C38S mutant expressed in Escherichia coli BL21 (DE3) using FBP as substrate incubated for 5 mins by malachite green dye based spectrophotometry
# Method in brief: as §1
row,SMILES,pIC50
1,CCOC(=O)C(C)(C)Oc1ccc(F)c(/C=C/[N+](=O)[O-])c1,6.18
2,N#Cc1ccc(/C=C/[N+](=O)[O-])cc1,6.31
3,O=[N+]([O-])/C=C/c1cccc(F)c1,5.92

# Species: Homo sapiens
# Assay: Selectivity index, ratio of IC50 for human FBPase N125A mutant expressed in Escherichia coli BL21 (DE3) to IC50 for human FBPase expressed in Escherichia coli BL21 (DE3)
# Method in brief: as §2
row,SMILES,Ratio IC50
1,CCOC(=O)C(C)(C)Oc1ccc(F)c(/C=C/[N+](=O)[O-])c1,492
2,N#Cc1ccc(/C=C/[N+](=O)[O-])cc1,> 556
3,O=[N+]([O-])/C=C/c1cccc(F)c1,> 625

# Species: Homo sapiens
# Assay: Selectivity index, ratio of IC50 for human FBPase R254A mutant expressed in Escherichia coli BL21 (DE3) to IC50 for human FBPase expressed in Escherichia coli BL21 (DE3)
# Method in brief: as §2
row,SMILES,Ratio IC50
1,CCOC(=O)C(C)(C)Oc1ccc(F)c(/C=C/[N+](=O)[O-])c1,20
2,N#Cc1ccc(/C=C/[N+](=O)[O-])cc1,10
3,O=[N+]([O-])/C=C/c1cccc(F)c1,26

# Species: Homo sapiens
# Assay: Selectivity index, ratio of IC50 for human FBPase S124A mutant expressed in Escherichia coli BL21 (DE3) to IC50 for human FBPase expressed in Escherichia coli BL21 (DE3)
# Method in brief: as §2
row,SMILES,Ratio IC50
1,CCOC(=O)C(C)(C)Oc1ccc(F)c(/C=C/[N+](=O)[O-])c1,39
2,N#Cc1ccc(/C=C/[N+](=O)[O-])cc1,3.8
3,O=[N+]([O-])/C=C/c1cccc(F)c1,37.8

# Target: Fructose-1,6-bisphosphatase 1 (Homo sapiens, UniProt P09467, S125A)
# Sequence (P09467 2-338 S125A limits assumed): as the sequence (P09467 2-338 N126A limits assumed) above, with S124A, A125N counted along it
# Assay: Inhibition of human FBPase S124A mutant expressed in Escherichia coli BL21 (DE3) using FBP as substrate incubated for 5 mins by malachite green dye based spectrophotometry
# Method in brief: as §1
row,SMILES,pIC50
1,CCOC(=O)C(C)(C)Oc1ccc(F)c(/C=C/[N+](=O)[O-])c1,4.62
2,N#Cc1ccc(/C=C/[N+](=O)[O-])cc1,5.85
3,O=[N+]([O-])/C=C/c1cccc(F)c1,4.92

# Target: Fructose-1,6-bisphosphatase 1 (Homo sapiens, UniProt P09467, R255A)
# Sequence (P09467 2-338 R255A limits assumed): as the sequence (P09467 2-338 N126A limits assumed) above, with A125N, R254A counted along it
# Assay: Inhibition of human FBPase R254A mutant expressed in Escherichia coli BL21 (DE3) using FBP as substrate incubated for 5 mins by malachite green dye based spectrophotometry
# Method in brief: as §1
row,SMILES,pIC50
1,CCOC(=O)C(C)(C)Oc1ccc(F)c(/C=C/[N+](=O)[O-])c1,4.92
2,N#Cc1ccc(/C=C/[N+](=O)[O-])cc1,5.44
3,O=[N+]([O-])/C=C/c1cccc(F)c1,5.08

# Target: Fructose-1,6-bisphosphatase 1 (Homo sapiens, UniProt P09467, C93S)
# Sequence (P09467 2-338 C93S limits assumed): as the sequence (P09467 2-338 N126A limits assumed) above, with C92S, A125N counted along it
# Assay: Inhibition of human FBPase C92S mutant expressed in Escherichia coli BL21 (DE3) using FBP as substrate incubated for 5 mins by malachite green dye based spectrophotometry
# Method in brief: as §1
row,SMILES,pIC50
1,CCOC(=O)C(C)(C)Oc1ccc(F)c(/C=C/[N+](=O)[O-])c1,6.19
2,N#Cc1ccc(/C=C/[N+](=O)[O-])cc1,6.47
3,O=[N+]([O-])/C=C/c1cccc(F)c1,6.21

# Species: Homo sapiens
# Assay: Selectivity index, ratio of IC50 for human FBPase C92S mutant expressed in Escherichia coli BL21 (DE3) to IC50 for human FBPase expressed in Escherichia coli BL21 (DE3)
# Method in brief: as §2
row,SMILES,Ratio IC50
1,CCOC(=O)C(C)(C)Oc1ccc(F)c(/C=C/[N+](=O)[O-])c1,1
2,N#Cc1ccc(/C=C/[N+](=O)[O-])cc1,0.97
3,O=[N+]([O-])/C=C/c1cccc(F)c1,1.9

# Species: Homo sapiens
# Assay: Selectivity index, ratio of IC50 for human FBPase Y258A mutant expressed in Escherichia coli BL21 (DE3) to IC50 for human FBPase expressed in Escherichia coli BL21 (DE3)
# Method in brief: as §2
row,SMILES,Ratio IC50
1,CCOC(=O)C(C)(C)Oc1ccc(F)c(/C=C/[N+](=O)[O-])c1,4.8
2,N#Cc1ccc(/C=C/[N+](=O)[O-])cc1,4.2
3,O=[N+]([O-])/C=C/c1cccc(F)c1,19

# Species: Homo sapiens
# Assay: Selectivity index, ratio of IC50 for human FBPase C183S mutant expressed in Escherichia coli BL21 (DE3) to IC50 for human FBPase expressed in Escherichia coli BL21 (DE3)
# Method in brief: as §2
row,SMILES,Ratio IC50
1,CCOC(=O)C(C)(C)Oc1ccc(F)c(/C=C/[N+](=O)[O-])c1,1.6
2,N#Cc1ccc(/C=C/[N+](=O)[O-])cc1,1.2
3,O=[N+]([O-])/C=C/c1cccc(F)c1,2.8

# Target: Fructose-1,6-bisphosphatase 1 (Homo sapiens, UniProt P09467, Y259A)
# Sequence (P09467 2-338 Y259A limits assumed): as the sequence (P09467 2-338 N126A limits assumed) above, with A125N, Y258A counted along it
# Assay: Inhibition of human FBPase Y258A mutant expressed in Escherichia coli BL21 (DE3) using FBP as substrate incubated for 5 mins by malachite green dye based spectrophotometry
# Method in brief: as §1
row,SMILES,pIC50
1,CCOC(=O)C(C)(C)Oc1ccc(F)c(/C=C/[N+](=O)[O-])c1,5.54
2,N#Cc1ccc(/C=C/[N+](=O)[O-])cc1,5.82
3,O=[N+]([O-])/C=C/c1cccc(F)c1,4.72

# Species: Homo sapiens
# Assay: Selectivity index, ratio of IC50 for human FBPase C281S mutant expressed in Escherichia coli BL21 (DE3) to IC50 for human FBPase expressed in Escherichia coli BL21 (DE3)
# Method in brief: as §2
row,SMILES,Ratio IC50
1,CCOC(=O)C(C)(C)Oc1ccc(F)c(/C=C/[N+](=O)[O-])c1,1.5
2,N#Cc1ccc(/C=C/[N+](=O)[O-])cc1,1.7
3,O=[N+]([O-])/C=C/c1cccc(F)c1,7.2

# Target: Fructose-1,6-bisphosphatase 1 (Homo sapiens, UniProt P09467, C117S)
# Sequence (P09467 2-338 C117S limits assumed): as the sequence (P09467 2-338 N126A limits assumed) above, with C116S, A125N counted along it
# Assay: Inhibition of human FBPase C116S mutant expressed in Escherichia coli BL21 (DE3) using FBP as substrate incubated for 5 mins by malachite green dye based spectrophotometry
# Method in brief: as §1
row,SMILES,pIC50
1,CCOC(=O)C(C)(C)Oc1ccc(F)c(/C=C/[N+](=O)[O-])c1,6.02
2,N#Cc1ccc(/C=C/[N+](=O)[O-])cc1,6.48
3,O=[N+]([O-])/C=C/c1cccc(F)c1,5.96

# Target: Fructose-1,6-bisphosphatase 1 (Homo sapiens, UniProt P09467, R244A)
# Sequence (P09467 2-338 R244A limits assumed): as the sequence (P09467 2-338 N126A limits assumed) above, with A125N, R243A counted along it
# Assay: Inhibition of human FBPase R243A mutant expressed in Escherichia coli BL21 (DE3) using FBP as substrate incubated for 5 mins by malachite green dye based spectrophotometry
# Method in brief: as §1
row,SMILES,pIC50
1,CCOC(=O)C(C)(C)Oc1ccc(F)c(/C=C/[N+](=O)[O-])c1,4.77
2,N#Cc1ccc(/C=C/[N+](=O)[O-])cc1,6.17
3,O=[N+]([O-])/C=C/c1cccc(F)c1,5.66
